For one series, the system named is Rattus norvegicus. Description: Inhibition of pentagastrin-stimulated acid secretion in intraduodenally dosed perfused Sprague-Dawley rat Ghosh Schild model. It counts as functional. The conditions noted are these: intraduodenal.
A short description of series [1]: Inhibition of H+/K+ ATPase in hog gastric mucosa by malachite green based competitive binding assay. It is filed as tissue-based, Sus scrofa. The method in brief:
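Hog gastric mucosa H+/K+-ATPase, isolated enzyme; competitive binding assay run at pH 7.4; pIC50 reported as geometric mean of 4-5 measurements.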

Series [2] is described as follows: Dissociation constant, pKa at pH 2.0 to 11.0 by potentiometric cosolvent titration. It is filed as physicochemical.
A further series addresses hERG (KCNH2) (Homo sapiens, UniProt Q12809). Description: Inhibition of human ERG expressed in CHO-K1 cells at 10 uM by whole-cell patch clamp technique. It counts as cell-based. The conditions noted are these: CHO-K1 cells that express human ERG. The method in brief: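 CHO-K1 cells stably transfected with hERG; whole-cell patch clamp recording of tail currents with test compound at 10 μM, three cells per compound; relative block of tail current amplitude given as arithmetic mean.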

The nature of series [3]: Partition coefficient, log D by HPLC. It counts as physicochemical. The conditions noted are these: octanol/water. In a few lines: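 logD by reversed-phase HPLC at 37 °C, calibrated with seven reference substances of known logD.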
For a further series, the system named is Gastric gland. Description: Inhibition of acid secretion in New Zealand White rabbit intact gastric glands assessed as [14C]dimethylaminopyridine accumulation by radioactivity. It is filed as functional, tissue-based. The following applies: Oryctolagus cuniculus. The method in brief:
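Gastric glands isolated intact from New Zealand rabbits; cellular activity read as reduced accumulation of the weak base 14C-dimethylaminopyridine; pIC50 given as geometric mean of 4-5 determinations.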

Sequence of hERG (KCNH2) (Q12809 whole entry): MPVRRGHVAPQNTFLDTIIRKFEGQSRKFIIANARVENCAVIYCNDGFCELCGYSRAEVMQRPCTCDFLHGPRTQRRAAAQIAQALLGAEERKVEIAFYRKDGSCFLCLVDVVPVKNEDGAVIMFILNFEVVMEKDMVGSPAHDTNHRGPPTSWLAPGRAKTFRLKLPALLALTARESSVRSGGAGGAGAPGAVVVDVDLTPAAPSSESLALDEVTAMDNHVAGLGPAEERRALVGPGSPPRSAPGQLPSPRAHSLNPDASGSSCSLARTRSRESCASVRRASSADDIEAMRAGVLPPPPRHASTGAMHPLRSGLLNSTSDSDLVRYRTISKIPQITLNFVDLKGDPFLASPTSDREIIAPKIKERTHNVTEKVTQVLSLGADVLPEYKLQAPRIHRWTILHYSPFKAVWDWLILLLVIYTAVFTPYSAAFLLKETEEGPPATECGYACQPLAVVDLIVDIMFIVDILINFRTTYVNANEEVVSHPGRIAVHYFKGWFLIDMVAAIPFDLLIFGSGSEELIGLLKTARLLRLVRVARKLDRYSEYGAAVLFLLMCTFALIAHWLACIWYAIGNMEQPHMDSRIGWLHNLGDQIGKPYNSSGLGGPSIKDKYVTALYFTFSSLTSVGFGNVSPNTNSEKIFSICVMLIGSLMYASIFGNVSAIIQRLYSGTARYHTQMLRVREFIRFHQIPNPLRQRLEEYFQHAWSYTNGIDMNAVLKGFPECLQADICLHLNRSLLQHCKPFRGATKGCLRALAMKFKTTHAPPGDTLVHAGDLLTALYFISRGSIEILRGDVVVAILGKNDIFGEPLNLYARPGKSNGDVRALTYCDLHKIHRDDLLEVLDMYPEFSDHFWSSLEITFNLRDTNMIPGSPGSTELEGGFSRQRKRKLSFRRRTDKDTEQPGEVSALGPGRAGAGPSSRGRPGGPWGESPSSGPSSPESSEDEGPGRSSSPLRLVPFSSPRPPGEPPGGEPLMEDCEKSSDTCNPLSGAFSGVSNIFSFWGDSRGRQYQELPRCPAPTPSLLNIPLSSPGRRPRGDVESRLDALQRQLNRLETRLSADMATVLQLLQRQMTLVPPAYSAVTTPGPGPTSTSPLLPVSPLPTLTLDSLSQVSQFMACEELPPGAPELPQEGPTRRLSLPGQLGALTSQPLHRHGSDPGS

In the series with Rattus norvegicus, `COCc1cc2c(nc(C)n2C)c2c1CC[C@@H](c1ccccc1C)O2` came in with an ED50 of 0.5 µmol/kg. The compound further displayed a pIC50 in series [1] of 5.1. Further, the pKa in series [2] was determined as 6.24. The compound also returned an inhibition at 10 µM on hERG (KCNH2) of 34%. Also, the logD in series [3] was found to be 3.4. Moreover, the IC50 in the series with Gastric gland was 1 µM.
Take `Cc1ccccc1[C@@H]1CCc2c(C(=O)NC3COC3)cc3c(nc(C)n3C)c2O1`: in the series with Rattus norvegicus, it took a dose of 2 µmol/kg to reach the 50% effect level (ED50). The pIC50 in series [1] is listed as 4.6. The inhibition at 10 µM at hERG (KCNH2) was determined as 49%. Also, the logD in series [3] stood at 2.6. For the same compound, in the series with Gastric gland, the IC50 is 10 µM.
The matching figures for `Cc1nc2c3c(c(C(=O)N(C)C)cc2n1C)CC[C@@H](c1ccc(F)cc1Cl)O3`: 0.1 µmol/kg, 5.4, 33%, 3 and 0.794 µM.
The like results for `Cc1ccccc1[C@@H]1CCc2c(C(=O)NCC3CCCCO3)cc3c(nc(C)n3C)c2O1` (stereo partly drawn) were, in that order, 1.2 µmol/kg, below 5, 54%, 3.3 and 6.31 µM.
In the case of `Cc1ccccc1[C@@H]1CCc2c(C(=O)N3CC(F)C3)cc3c(nc(C)n3C)c2O1`, the 50% effect level in the series with Rattus norvegicus (ED50) was put at a dose of 0.3 µmol/kg. The pIC50 in series [1] came to 5. The compound further registered a pKa in series [2] of 5.54. At hERG (KCNH2), this compound registered an inhibition at 10 µM of 28%. The logD in series [3] was found to be 3. For the same compound, the IC50 in the series on Gastric gland is 1 µM.
In the case of `Cc1ccccc1[C@@H]1CCc2c(C(=O)N3CC(O)C3)cc3c(nc(C)n3C)c2O1`, in the series with Rattus norvegicus, the ED50 was 1.2 µmol/kg. The pIC50 in series [1] is listed as 5. This compound had an inhibition at 10 µM against hERG (KCNH2) of 11%. In series [3], this compound yielded a logD of 2.4. In addition, the IC50 with Gastric gland was 39.8 µM.
In the series on Rattus norvegicus, `Cc1ccccc1[C@@H]1CCc2c(C(=O)N(C)C)cc3c(nc(CO)n3C)c2O1` registered an ED50 of 1 µmol/kg. On hERG (KCNH2), this compound yielded an inhibition at 10 µM of 12%. For the same compound, the logD in series [3] was determined as 2.5. In addition, in the series with Gastric gland, the IC50 is 1.17 µM.
In the case of `Cc1nc2c3c(c(C(=O)N(C)C)cc2n1C)CC[C@@H](c1ccccc1)O3`, the 50% effect level in the series with Rattus norvegicus (ED50) was put at a dose of 0.26 µmol/kg. Moreover, the pIC50 in series [1] is 5.3. At hERG (KCNH2), this compound yielded an inhibition at 10 µM of 28%. In series [3], this compound yielded a logD of 2.5. Also, the IC50 with Gastric gland was 3.16 µM.
Regarding `Cc1ccccc1[C@@H]1CCc2c(C(=O)NCC3CC3)cc3c(nc(C)n3C)c2O1`, in the series on Rattus norvegicus, the ED50 is below 0.3 µmol/kg. Also, the pIC50 in series [1] was determined as 4.7. In series [2], the pKa is 5.76. Moreover, at 10 µM the inhibition on hERG (KCNH2) was 90%. This compound also came in with a logD in series [3] of 3.3. Further, in the series with Gastric gland, the IC50 is 0.501 µM.
Compound `Cc1ccccc1[C@@H]1CCc2c(C(=O)N3CC(F)(F)C3)cc3c(nc(C)n3C)c2O1` returned an ED50 with Rattus norvegicus of 0.3 µmol/kg. Besides, the pIC50 in series [1] stood at 4.7. This compound registered a pKa in series [2] of 5.36. This compound also displayed an inhibition at 10 µM against hERG (KCNH2) of 28%. The same compound yielded a logD in series [3] of 3.3. For the same compound, the IC50 in the series on Gastric gland is 3.98 µM.
In the case of `Cc1ccccc1[C@@H]1CCc2c(C(N)=O)cc3c(nc(C)n3C)c2O1`, it took a dose of 2 µmol/kg to reach the 50% effect level with Rattus norvegicus (ED50). This compound came in with a pIC50 in series [1] of 4.8. Further, at 10 µM the inhibition on hERG (KCNH2) was 14%. In series [3], the logD turned out to be 2.5. Further, the IC50 in the series on Gastric gland was 5.01 µM.
The like results for `CNC(=O)c1cc2c(nc(C)n2C)c2c1CC[C@@H](c1ccccc1)O2` were, in that order, 0.5 µmol/kg, 4.8, 26%, 2.4 and 6.31 µM.
`Cc1ccccc1[C@@H]1CCc2c(C(=O)N3CCCC3)cc3c(nc(C)n3C)c2O1`: it took a dose of 0.7 µmol/kg to reach the 50% effect level in the series with Rattus norvegicus (ED50). The compound further had a pIC50 in series [1] of 5.4. Besides, the pKa in series [2] stood at 5.7. Moreover, at hERG (KCNH2), the inhibition at 10 µM is 43%. In series [3], this compound yielded a logD of 3.1. The IC50 with Gastric gland was 0.794 µM.
The compound `CONC(=O)c1cc2c(nc(C)n2C)c2c1CC[C@@H](c1ccccc1C)O2` registered an ED50 with Rattus norvegicus of 1.8 µmol/kg. In series [1], this compound came in with a pIC50 of 4.6. In addition, the inhibition at 10 µM against hERG (KCNH2) came to 13%. This compound also came in with a logD in series [3] of 2.6. In addition, the IC50 in the series with Gastric gland was 10 µM.
For `Cc1ccccc1[C@@H]1CCc2c(C(=O)NCC[S+](C)[O-])cc3c(nc(C)n3C)c2O1` (stereo partly drawn), the ED50 in the series with Rattus norvegicus was determined as 1.4 µmol/kg. In addition, in series [1], the pIC50 is reported as 4.6. On hERG (KCNH2), this compound showed an inhibition at 10 µM of 6%.
In the case of `Cc1ccccc1[C@@H]1CCc2c(C(=O)NCC#N)cc3c(nc(C)n3C)c2O1`, the ED50 in the series on Rattus norvegicus stood at 3 µmol/kg. Besides, the pIC50 in series [1] is 4.7. The compound further registered an inhibition at 10 µM against hERG (KCNH2) of 18%. Further, the logD in series [3] was 2.9. The half-inhibitory concentration (IC50) in the series with Gastric gland is 12.6 µM.
The like results for `Cc1ccccc1[C@@H]1CCc2c(C(=O)NC(C)C)cc3c(nc(C)n3C)c2O1` were, in that order, 0.45 µmol/kg, 4.7, 30%, 3.1 and 0.631 µM.
`Cc1ccccc1[C@@H]1CCc2c(C(=O)N(C)C)cn3c(C)c(C)nc3c2O1`: the pKa in series [2] (read-out: pKa) was 7.15.
Turning to `Cc1ccccc1[C@@H]1CCc2c(C(=O)N3CCOCC3)cc3c(nc(C)n3C)c2O1`, in the series on Rattus norvegicus, the ED50 worked out at 1 µmol/kg. In series [1], this compound registered a pIC50 of 4.8. This compound also showed an inhibition at 10 µM on hERG (KCNH2) of 4%. For the same compound, in series [3], the logD was determined as 2.8. Also, in the series on Gastric gland, the IC50 was 5.01 µM.
Turning to `COCCNC(=O)c1cc2c(nc(C)n2C)c2c1CC[C@@H](c1ccccc1C)O2`, the ED50 in the series with Rattus norvegicus came to 0.8 µmol/kg. Moreover, in series [1], the pIC50 amounted to 4.9. The inhibition at 10 µM on hERG (KCNH2) turned out to be 55%. In series [3], the logD came out at 2.8. The IC50 in the series on Gastric gland was 3.16 µM.
The like results for `COCc1nc2c3c(c(C(=O)N(C)C)cc2n1C)CC[C@@H](c1ccccc1C)O3` were, in that order, 3 µmol/kg, 4.57, 7%, 2.9 and 45.7 µM.
In turn, `CCCNC(=O)c1cc2c(nc(C)n2C)c2c1CC[C@@H](c1ccccc1C)O2` yielded an ED50 in the series with Rattus norvegicus below 0.3 µmol/kg. In series [1], this compound displayed a pIC50 of 4.7. The pKa in series [2] came out at 5.63. The inhibition at 10 µM at hERG (KCNH2) came out at 66%. Also, the logD in series [3] was 3.2. In addition, the IC50 in the series on Gastric gland is 0.631 µM.
In the case of `Cc1ccccc1[C@@H]1CCc2c(C(=O)N3CC(CO)C3)cc3c(nc(C)n3C)c2O1`, the ED50 in the series on Rattus norvegicus came out at 1.4 µmol/kg. This compound also displayed a pIC50 in series [1] of 5. Moreover, at hERG (KCNH2), 10 µM produced 2% inhibition. The same compound gave a logD in series [3] of 2.4. Besides, in the series on Gastric gland, the IC50 was 63.1 µM.
The like results for `Cc1nc2c3c(c(C(=O)N4CCC4)cc2n1C)CC[C@@H](c1ccc(Cl)cc1)O3` were, in that order, 0.16 µmol/kg, 5.3, 84%, 3 and 1.26 µM.
The like results for `Cc1nc2c3c(c(C(=O)N(C)C)cc2n1C)CC[C@@H](c1cccs1)O3` were, in that order, 2 µmol/kg, 5, 9%, 2.4 and 50.1 µM.
The like results for `Cc1ccccc1[C@@H]1CCc2c(C(=O)N3CCC3)cc3c(nc(C)n3C)c2O1` were, in that order, 0.3 µmol/kg, 5.5, 14%, 2.8 and 0.794 µM.
In the series on Rattus norvegicus, `CSCCNC(=O)c1cc2c(nc(C)n2C)c2c1CC[C@@H](c1ccccc1C)O2` registered an ED50 of 1 µmol/kg. In series [1], the pIC50 turned out to be 4.8. This compound also gave an inhibition at 10 µM against hERG (KCNH2) of 73%. In addition, the logD in series [3] stood at 3.2. In the series with Gastric gland, the IC50 is 1.26 µM.
In the case of `COCCN(C)C(=O)c1cc2c(nc(C)n2C)c2c1CC[C@@H](c1ccccc1C)O2`, in the series with Rattus norvegicus, the ED50 is 1.2 µmol/kg. The compound also gave a pIC50 in series [1] of 4.9. This compound displayed an inhibition at 10 µM against hERG (KCNH2) of 8%. In series [3], this compound showed a log distribution coefficient (logD) of 2.9. The IC50 in the series with Gastric gland was 3.16 µM.
The like results for `Cc1ccccc1[C@@H]1CCc2c(C(=O)NCC3CCCO3)cc3c(nc(C)n3C)c2O1` (stereo partly drawn) were, in that order, 1 µmol/kg, 4.3, 75%, 3 and 3.16 µM.
The matching figures for `Cc1cc(F)ccc1[C@@H]1CCc2c(C(=O)N(C)C)cc3c(nc(C)n3C)c2O1`: below 0.3 µmol/kg, 5.6, 19%, 2.9 and 0.501 µM.
Consider `CCOC1CN(C(=O)c2cc3c(nc(C)n3C)c3c2CC[C@@H](c2ccccc2C)O3)C1`, for which, in the series on Rattus norvegicus, the 50% effect level (ED50) was put at a dose of 0.4 µmol/kg. Moreover, the pIC50 in series [1] is 4.5. The inhibition at 10 µM against hERG (KCNH2) amounted to 70%. Moreover, the pH-dependent lipophilicity (logD) in series [3] was found to be 3. Also, the IC50 with Gastric gland is 0.794 µM.
The matching figures for `CNC(=O)c1cc2c(nc(C)n2C)c2c1CC[C@@H](c1ccc(Cl)cc1)O2`: 0.3 µmol/kg, below 5, 68%, 2.9 and 2 µM.
`Cc1nc2c3c(c(C(=O)N4CCC4)cc2n1C)CC[C@@H](c1ccccc1)O3` showed an ED50 in the series with Rattus norvegicus of 0.3 µmol/kg. In series [1], this compound yielded a pIC50 of 4.9. On hERG (KCNH2), the inhibition at 10 µM came to 18%. In addition, in series [3], the logD came to 2.6. The IC50 in the series with Gastric gland was 2.51 µM.
In the series on Rattus norvegicus, `COC1(C)CN(C(=O)c2cc3c(nc(C)n3C)c3c2CC[C@@H](c2ccccc2C)O3)C1` yielded an ED50 of 1 µmol/kg. The pIC50 in series [1] was found to be 4.3. On hERG (KCNH2), the inhibition at 10 µM came to 20%. In addition, the IC50 with Gastric gland was 3.16 µM.
